Published values of several laboratories.
Each line is one published result; the experiments were not run side by side.
MAOA: Amine oxidase [flavin-containing] A (MAOA, Homo sapiens, UniProt P21397)
CTSS: Cathepsin S (CTSS, Homo sapiens, UniProt P25774)
ahcY: ahcY (Saccharolobus solfataricus, UniProt P50252)

For `Cc1ccc(F)c(CNS(=O)(=O)c2cccc3cccnc23)c1`, the IC50 was 1.81 µM (Amine oxidase [flavin-containing] B (Maob, Mus musculus, UniProt Q8BW75); enzyme activity, inhibitor, fluorescence).
The IC50 of `CC[C@H](C)[C@H](NC(=O)[C@H](Cc1ccc(O)cc1)NC(=O)[C@@H](NC(=O)[C@H](CCCNC(=N)N)NC(=O)[C@@H](N)CC(=O)O)C(C)C)C(=O)N[C@@H](Cc1cnc[nH]1)C(=O)N1CCC[C@H]1C(=O)N[C@@H](Cc1ccccc1)C(=O)O` is reported as 4.9 µM (Angiotensin-converting enzyme 2 (ACE2, Homo sapiens, UniProt Q9BYF1); enzyme activity, inhibitor, fluorescence).
`CNC(=O)c1ccc(-c2cnn3ccc(C(=O)N(C)c4ccc(Cl)c(C(=O)OC)c4)cc23)cc1` has an IC50 of over 30 µM (MAOA; cell-free assay).
`C#CCN(C)CCCCCOCc1ccc(CN(C)c2c3c(nc4ccc(C)cc24)CCCC3)cc1` gave an IC50 of 0.53 µM (MAOA; enzyme activity, inhibitor, fluorescence).
`Cn1nccc1[C@]1(CNC(=O)c2ccc(F)c(F)c2-c2ccc(C(F)(F)F)cc2)NC(=O)NC1=O` has an IC50 of over 100 µM (CTSS; enzyme activity, inhibitor).
`CN(C)c1cccc2c(S(=O)(=O)NCCCCCCCCCCC(=O)O)cccc12` gave a Kd of 0.2 µM (Fatty acid-binding protein, liver (FABP1, Homo sapiens, UniProt P07148); binding, fluorescence).
With `CC(C)C[C@H](NC(=O)[C@H]1O[C@@H]1C(=O)O)C(=O)NCCCCN=C(N)N` the IC50 was 0.00073 µM (CTSS; enzyme activity, inhibitor).
`NC(=O)c1cccc(C#CCN(CC[C@H](N)C(=O)O)C[C@H]2O[C@@H](n3cnc4c(N)ncnc43)[C@H](O)[C@@H]2O)c1` has an IC50 of 8.5 µM (ahcY; enzyme activity, inhibitor).
`C#CCN(C)CCCCCCOc1cccc(CN(C)c2c3c(nc4ccc(F)cc24)CCCC3)c1` gave an IC50 of 50.7 µM (MAOA; enzyme activity, inhibitor, fluorescence).
With `CNC(=O)c1ccc(-c2cnn3ccc(C(=O)N(C)c4ccc(Cl)c(C(=O)O)c4)cc23)cc1` the IC50 was over 30 µM (Alpha-1A adrenergic receptor (ADRA1A, Homo sapiens, UniProt P35348); cell-free assay).
With `C#CCN(C)CCCCCCCCOCc1ccc(CN(C)c2c3c(nc4ccccc24)CCCC3)cc1` the IC50 was 8.29 µM (MAOA; enzyme activity, inhibitor, fluorescence).
The IC50 of `O=C(O)[C@@H]1CS[C@H]2CS[C@H](CCS)N21` is reported as over 1000 µM (sfhI (Serratia fonticola, UniProt Q9RMI1); enzyme activity, inhibitor).
With `C#CCN(C)CCCCCCCOc1cccc(CN(C)c2c3c(nc4ccccc24)CCCC3)c1` the IC50 was 7.68 µM (MAOA; enzyme activity, inhibitor, fluorescence).
For `CC(=O)N(CC#Cc1cccc(C(N)=O)c1)C[C@H]1C[C@@H](n2ccc3c(Cl)ncnc32)[C@H](O)[C@@H]1O`, the IC50 was over 333 µM (ahcY; enzyme activity, inhibitor).
